Published values of several laboratories.
Compare with care: the assays were run in different laboratories.
Target: RAF proto-oncogene serine/threonine-protein kinase (RAF1, Homo sapiens, UniProt P04049)

| SMILES | observed | method | tested at | remaining binding |
| --- | --- | --- | --- | --- |
| O=C(NCCCN1CCOCC1)c1ccc(Nc2ncc(Cl)c(-c3ccc(Cl)s3)n2)cc1 | binding | competition with immobilised ligand | 1 µM | 89% |
| COc1ncc2cc3ccccc3nc2c1C#N | cell-free assay | competition with immobilised ligand | 5 µM | 93% |
| CC(=O)C1=C(C)N(c2cccc(C(F)(F)F)c2)C(=O)N[C@@H]1c1ccc(C#N)nc1 | cell-free assay | competition with immobilised ligand | 1 µM | 100% |
| O=C(Nc1c[nH]nc1C(=O)NC1CCNCC1)c1cc(F)cc(F)c1 | binding | competition with immobilised ligand | 1 µM | 100% |
| COc1cnc(Nc2cccc(S(N)(=O)=O)c2)nc1N1CCN(c2ccccc2)C(=O)C1 | binding | competition with immobilised ligand | 1 µM | 98% |
| CC(C)(C)c1ccc(-c2nc(CBr)nn2-c2cccc(O)c2)cc1 | cell-free assay | competition with immobilised ligand | 10 µM | 87% |
| C[C@H]1CCN(c2nccc(-c3cnn4ncccc34)n2)C1 | binding | – | 1 µM | 90% |
| FC(F)(F)Oc1cccc(-c2cnc3ccc(-c4ccncc4)nn23)c1 | cell-free assay | competition with immobilised ligand | 5 µM | 71% |
| COc1ccc2c(O[C@@H]3C[C@H]4C(=O)N[C@]5(C(=O)O)CC5/C=C\CCCCC[C@H](NC(=O)OC5CCCC5)C(=O)N4C3)cc(-c3csc(NC(=O)C(C)C)n3)nc2c1C (stereo partly drawn) | cell-free assay | competition with immobilised ligand | 1 µM | 95% |
| N#Cc1ccccc1CSc1nnc2c(n1)[nH]c1ccccc12 | binding | competition with immobilised ligand | 10 µM | 100% |
| N[C@@H]1CCN(c2nccc(-c3cnn4ncccc34)n2)C1 | binding | – | 1 µM | 80% |
| O=C(N1CCS(=O)(=O)CC1)N1C[C@H](c2ccc(OC(F)(F)F)cc2)C[C@H](c2nc(C3CC3)no2)C1 | cell-free assay | competition with immobilised ligand | 1 µM | 100% |
| c1cnn2ncc(-c3ccnc(N4CCC45COC5)n3)c2c1 | binding | – | 1 µM | 73% |
| CNC(=O)Nc1ccc2c(c1)[C@@]1(CC2)OC(=O)N(CC(=O)N(Cc2ccc(F)cc2)[C@@H](C)C(F)(F)F)C1=O | cell-free assay | competition with immobilised ligand | 1 µM | 100% |
| Cc1cnn2ncc(-c3ccnc(N(C)C)n3)c2c1 | binding | – | 1 µM | 100% |
| O=C(c1ccc(Nc2nccc(-c3cc4ccccc4s3)n2)cc1)N1CCC(N2CCCC2)CC1 | binding | competition with immobilised ligand | 1 µM | 84% |
| COc1ccnn2ncc(-c3ccnc(N(C)C)n3)c12 | binding | – | 1 µM | 100% |
| O=C(Nc1cccnn1)N1CC(C/C=C/c2cncc(Oc3ccc(C(F)(F)F)cn3)n2)C1 | cell-free assay | competition with immobilised ligand | 1 µM | 100% |
| F[C@@H]1CCN(c2nccc(-c3cnn4ncccc34)n2)C1 | binding | – | 1 µM | 100% |
| C[C@@H](c1ccc(-n2cnc3c(N)ncnc32)cc1)N1CCc2nn(C)c(Cc3ccccc3)c2C1=O | binding | competition with immobilised ligand | 0.1 µM | 93% |
| Cc1nccc(COC(=O)N2C[C@@H]3[C@@H](CNC(=O)c4ccc5[nH]nnc5c4)[C@@H]3C2)n1 | cell-free assay | competition with immobilised ligand | 1 µM | 94% |
| C[C@@H]1CN(c2ccc3ncc(-c4ccc5[nH]nc(C6CC6)c5c4)n3n2)C[C@H](C)O1 | binding | competition with immobilised ligand | 0.5 µM | 100% |
| CCC(=O)N[C@@H]1CC[C@H](C(=O)N(C)c2ccc(-c3nc4ccccc4o3)cc2)C1 | cell-free assay | competition with immobilised ligand | 1 µM | 94% |
| CN(C)c1nccc(-c2cnn3ncccc23)n1 | binding | – | 1 µM | 100% |
